Measurements pooled from the literature.
GRK4: G protein-coupled receptor kinase 4 (GRK4, Homo sapiens, UniProt P32298)
OPRM1: Mu-type opioid receptor (OPRM1, Homo sapiens, UniProt P35372)

Structure (SMILES)	target	read-out	action	technique	tested at	endpoint	result
C#Cc1cc(-c2cc(Nc3nc(N[C@@H](C)c4ccc(F)cn4)ncc3Cl)n[nH]2)ccc1C=O	cGMP-dependent protein kinase 1 (PRKG1, Homo sapiens, UniProt Q13976)	enzyme activity	inhibitor	–	0.2 µM	inhibition	3.89%
Cc1cc(O)c(-c2ccc([C@@H](C)CN(C)C)cc2)c2c1[nH]c(=O)c1sccc12	SRSF protein kinase 1 (SRPK1, Homo sapiens, UniProt Q96SB4)	enzyme activity	inhibitor	–	0.1 µM	inhibition	1.88%
C1=C/COCc2cc(ccc2OCCN2CCCC2)Nc2nccc(n2)-c2cccc(c2)COC/1	eIF-2-alpha kinase GCN2 (EIF2AK4, Homo sapiens, UniProt Q9P2K8, S808G)	binding	–	–	0.1 µM	remaining binding	9.6%
Cc1cc(S(=O)(=O)N[C@H]2CC[C@H](CN3CCN(c4ccc(C5CCC(=O)NC5=O)cc4F)CC3)CC2)ccc1Nc1ncc(C(F)(F)F)c(N2CCC[C@](C)(O)C2)n1 (stereo partly shown)	GRK4	binding	–	competition with immobilised ligand	1 µM	remaining binding	89%
CCN1/C(=C/C(C)=O)Sc2ccc(F)cc21	OPRM1	ligand displacement	–	radioligand	10 µM	inhibition	0.11%
NC/C(=C\F)COc1cccc(Cn2c(=S)[nH]c(=O)c3[nH]cnc32)c1	OPRM1	ligand displacement	–	radioligand	10 µM	inhibition	< 50%
CCCCC(=O)Nc1ccc(-c2ccc3ncn(CCC)c(=O)c3c2)cn1	Ephrin type-A receptor 6 (EPHA6, Homo sapiens, UniProt Q9UF33)	binding	–	competition with immobilised ligand	0.5 µM	remaining binding	100%
C[C@]1(O)CCCN(c2nc(Nc3ccc(S(=O)(=O)N[C@H]4CC[C@H](CN5CCN(c6ccc(C7CCC(=O)NC7=O)cc6F)CC5)CC4)cc3Cl)ncc2C(F)(F)F)C1 (stereo partly shown)	GRK4	binding	–	competition with immobilised ligand	1 µM	remaining binding	93%
COc1ccc2oc(-c3ccc4nc(N)oc4c3)c/c(=N\c3ccccc3NC(=O)CCN)c2c1	Protein kinase C alpha type (PRKCA, Homo sapiens, UniProt P17252)	binding	–	–	1 µM	remaining binding	100%
Cc1cc(F)cc2c(CCC(=O)N[C@@H]3C(=O)NC[C@H]3O)c(-c3ccc(F)cc3)[nH]c12	OPRM1	cell-free assay	–	–	10 µM	inhibition	5%
